Measured values published in ChEMBL document CHEMBL3877267, “Synthesis, biological evaluation and molecular modeling of 1-oxa-4-thiaspiro- and 1,4-dithiaspiro[4.5]decane derivatives as potent and selective 5-HT1A receptor agonists” (Eur J Med Chem, 2017).
Calls of active or inactive are those of the source. The calls are words filed in the database; no cut-off is given here.

Legend:
[1] = Cytotoxicity against human SH-SY5Y cells assessed as reduction in cell viability after 24 hrs by MTT assay; assay type: toxicity, cell-based
In short: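 SH-SY5Y cells in DMEM with 10% heat-inactivated FBS, 2 mM L-glutamine, penicillin/streptomycin, 37 °C, 5% CO2; seeded 10,000 cells/well and incubated overnight. Compounds added at 0.1-100 μM for 24 h at 37 °C. MTT (0.5% w/v) added for 3 h, cells lysed in DMSO/EtOH 1:1, absorbance at 570 nm. IC50 taken as the concentration giving 50% growth inhibition.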

[2] = biological target: T1, 5-hydroxytryptamine receptor 1A (Homo sapiens) (UniProt P08908); assay: Agonist activity at recombinant human 5-HT1A receptor expressed in HeLa cell membranes assessed as induction of [35S]GTPgammaS binding preincubated for 20 mins followed by [35S]GTPgammaS addition measured after 30 mins by liquid scintillation counting method; assay type: functional
T1 sequence (whole entry): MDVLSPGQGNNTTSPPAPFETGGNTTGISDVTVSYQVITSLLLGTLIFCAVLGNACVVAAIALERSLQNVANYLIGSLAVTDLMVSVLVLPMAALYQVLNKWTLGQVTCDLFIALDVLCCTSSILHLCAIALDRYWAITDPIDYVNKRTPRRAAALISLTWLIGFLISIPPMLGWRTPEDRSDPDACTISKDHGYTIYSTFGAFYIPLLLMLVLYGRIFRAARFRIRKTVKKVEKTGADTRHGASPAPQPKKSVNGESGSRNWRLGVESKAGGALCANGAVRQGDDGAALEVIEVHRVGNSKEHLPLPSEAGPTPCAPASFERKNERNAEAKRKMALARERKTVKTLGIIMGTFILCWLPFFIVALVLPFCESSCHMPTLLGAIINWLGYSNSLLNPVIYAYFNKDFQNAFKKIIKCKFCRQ
In short: (§1)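 HeLa membranes with recombinant human 5-HT1A (50-70 µg protein) in 20 mM HEPES, 3 mM MgSO4, 120 mM NaCl, pH 7.4. Pre-incubated with 30 µM GDP and drug (0.01 nM–10 µM) for 20 min at 30 °C, then 200 pM [35S]GTPγS added for 30 min at 30 °C. Nonspecific binding defined with 10 µM GTPγS. Filtration and scintillation counting. Emax and pD2 taken from concentration–response fits.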

[3] = biological target: T2, Alpha-1A adrenergic receptor (Homo sapiens, UniProt P35348); assay: Displacement of [3H]prazosin from recombinant human alpha1a adrenergic receptor expressed in CHO cell membranes after 30 mins by TopCount liquid scintillation counting method
T2 sequence (P35348 whole entry): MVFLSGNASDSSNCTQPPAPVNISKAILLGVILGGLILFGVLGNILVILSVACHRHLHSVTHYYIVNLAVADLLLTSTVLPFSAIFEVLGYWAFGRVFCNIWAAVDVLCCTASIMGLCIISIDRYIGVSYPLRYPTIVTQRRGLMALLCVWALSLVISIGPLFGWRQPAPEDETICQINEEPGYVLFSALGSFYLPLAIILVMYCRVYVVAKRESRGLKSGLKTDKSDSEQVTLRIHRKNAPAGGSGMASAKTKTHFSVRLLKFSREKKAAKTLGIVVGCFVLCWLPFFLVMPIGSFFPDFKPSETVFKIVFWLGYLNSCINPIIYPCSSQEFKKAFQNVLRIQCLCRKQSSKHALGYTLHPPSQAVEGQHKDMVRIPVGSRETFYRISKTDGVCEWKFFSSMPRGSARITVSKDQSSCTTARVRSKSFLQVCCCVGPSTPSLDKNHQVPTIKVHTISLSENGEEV
In short: (§2)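 Membranes from CHO cells stably expressing each human α1 subtype (70 µg protein), incubated in 50 mM Tris pH 7.4 with 0.1–0.4 nM [3H]prazosin and competitor (1 pM–1 µM) for 30 min at 25 °C. Nonspecific binding defined with 10 µM tamsulosin. Filtration and scintillation counting.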

[4] = biological target: T3, Alpha-1B adrenergic receptor (Homo sapiens, UniProt P35368); assay: Displacement of [3H]prazosin from recombinant human alpha1b adrenergic receptor expressed in CHO cell membranes after 30 mins by TopCount liquid scintillation counting method
T3 sequence (P35368 whole entry): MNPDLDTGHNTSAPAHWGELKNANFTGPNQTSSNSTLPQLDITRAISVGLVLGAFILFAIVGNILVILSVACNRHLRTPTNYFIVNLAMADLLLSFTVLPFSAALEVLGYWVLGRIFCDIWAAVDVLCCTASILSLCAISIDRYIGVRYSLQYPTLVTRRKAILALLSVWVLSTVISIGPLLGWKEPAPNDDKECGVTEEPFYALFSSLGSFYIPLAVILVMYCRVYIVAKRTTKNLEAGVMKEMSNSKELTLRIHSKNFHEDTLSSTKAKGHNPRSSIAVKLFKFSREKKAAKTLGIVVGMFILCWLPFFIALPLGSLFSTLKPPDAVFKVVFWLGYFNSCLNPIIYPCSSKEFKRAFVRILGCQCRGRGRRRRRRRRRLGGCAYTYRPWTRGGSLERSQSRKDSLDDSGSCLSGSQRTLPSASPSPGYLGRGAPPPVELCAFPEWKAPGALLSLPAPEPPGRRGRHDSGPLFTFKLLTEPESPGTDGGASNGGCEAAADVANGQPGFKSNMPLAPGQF
In short: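 Membranes from CHO cells stably expressing each human α1 subtype (70 µg protein), incubated in 50 mM Tris pH 7.4 with 0.1–0.4 nM [3H]prazosin and competitor (1 pM–1 µM) for 30 min at 25 °C. Nonspecific binding defined with 10 µM tamsulosin. Filtration and scintillation counting. Ki by Cheng–Prusoff; pKi mean of 2–3 experiments in duplicate.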

[5] = biological target: T4, Alpha-1D adrenergic receptor (Homo sapiens, UniProt P25100); assay: Displacement of [3H]prazosin from recombinant human alpha1d adrenergic receptor expressed in CHO cell membranes after 30 mins by TopCount liquid scintillation counting method; in short: as §2
T4 sequence (P25100 whole entry): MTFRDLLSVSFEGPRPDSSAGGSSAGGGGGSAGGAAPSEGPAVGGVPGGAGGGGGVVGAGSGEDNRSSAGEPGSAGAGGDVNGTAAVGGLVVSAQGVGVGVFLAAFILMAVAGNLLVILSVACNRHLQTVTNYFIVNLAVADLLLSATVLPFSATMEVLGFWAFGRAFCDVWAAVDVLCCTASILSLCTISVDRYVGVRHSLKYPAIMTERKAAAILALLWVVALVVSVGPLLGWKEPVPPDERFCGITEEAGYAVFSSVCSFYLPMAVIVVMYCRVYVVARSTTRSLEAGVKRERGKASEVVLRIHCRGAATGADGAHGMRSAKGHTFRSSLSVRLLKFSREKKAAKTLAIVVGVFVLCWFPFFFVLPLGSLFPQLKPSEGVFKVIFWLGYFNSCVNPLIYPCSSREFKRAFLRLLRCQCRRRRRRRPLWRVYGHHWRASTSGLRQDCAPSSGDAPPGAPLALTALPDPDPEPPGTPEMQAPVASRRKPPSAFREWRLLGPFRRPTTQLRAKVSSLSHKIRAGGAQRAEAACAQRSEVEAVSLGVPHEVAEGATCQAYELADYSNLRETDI

[6] = biological target: T5, 5-hydroxytryptamine receptor 1A (Homo sapiens, UniProt P08908); assay: Displacement of [3H]8-OH-DPAT from recombinant human 5-HT1A receptor expressed in HeLa cell membranes after 30 mins by TopCount liquid scintillation counting method; assay type: cell-based
T5 sequence (P08908 whole entry): T1 sequence (whole entry)

[7] = biological target: T1, 5-hydroxytryptamine receptor 1A (Homo sapiens); assay: Agonist activity at recombinant human 5-HT1A receptor expressed in HeLa cell membranes assessed as induction of [35S]GTPgammaS binding up to 10 uM preincubated for 20 mins followed by [35S]GTPgammaS addition measured after 30 mins by liquid scintillation counting method relative to serotonin; assay type: functional; in short: as §1
[8] = Neuroprotective activity against H2O2-induced cell death in human SH-SY5Y cells assessed as increase in cell viability at 1 uM after 24 hrs by MTT assay; assay type: functional
In short: (§3)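 SH-SY5Y cells seeded at 10,000 cells/well and grown 24 h at 37 °C, 5% CO2. Then co-incubated 24 h with compound at 1 μM plus one insult: H2O2 195 μM, oligomycin A 30 μM or rotenone 75 μM. Viability read by MTT at 570 nm. Given as percent neuroprotection ± SD from three independent experiments.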

[9] = Neuroprotective activity against H2O2-induced cell death in human SH-SY5Y cells assessed as increase in cell viability at 0.1 uM after 24 hrs by MTT assay; assay type: functional
In short: (§4)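 SH-SY5Y cells seeded at 10,000 cells/well and grown 24 h at 37 °C, 5% CO2. Then co-incubated 24 h with compound at 0.1 μM plus one insult: H2O2 195 μM, oligomycin A 30 μM or rotenone 75 μM. Viability read by MTT at 570 nm. Given as percent neuroprotection ± SD from three independent experiments.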

[10] = Neuroprotective activity against oligomycin A-induced cell death in human SH-SY5Y cells assessed as increase in cell viability at 1 uM after 24 hrs by MTT assay; assay type: functional; in short: as §3
[11] = Neuroprotective activity against oligomycin A-induced cell death in human SH-SY5Y cells assessed as increase in cell viability at 0.1 uM after 24 hrs by MTT assay; assay type: functional; in short: as §4
[12] = Neuroprotective activity against rotenone-induced cell death in human SH-SY5Y cells assessed as increase in cell viability at 1 uM after 24 hrs by MTT assay; assay type: functional; in short: as §3
[13] = Neuroprotective activity against rotenone-induced cell death in human SH-SY5Y cells assessed as increase in cell viability at 0.1 uM after 24 hrs by MTT assay; assay type: functional; in short: as §4
[14] = Apparent permeability from apical to basolateral side in MDCK2-MDR1 cells at 75 uM after 120 mins by UV-Visible spectrophotometric method; assay type: ADME, cell-based, Canis lupus familiaris, MDCK-II; settings: dog, MDCK-MDR1
In short: (§5)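 MDCKII-MDR1 cells seeded at 100,000 cells/cm² on Transwell inserts (0.4 µm pores); monolayers with TEER 800 Ohm cm² used. Equilibrated 30 min at 37 °C in pH 7.4 bicarbonate/glucose transport medium. Receiver sampled after 120 min at 37 °C, 5% CO2, quantified by UV-Vis. Papp calculated from acceptor/initial concentration. Triplicate wells, three experiments.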

[15] = Apparent permeability from basolateral to apical side in MDCK2-MDR1 cells at 75 uM after 120 mins by UV-Visible spectrophotometric method; assay type: ADME, cell-based, Canis lupus familiaris, MDCK-II; settings: dog, MDCK-MDR1; in short: as §5
[16] = Efflux ratio of apparent permeability from basolateral to apical over apical to basolateral side in MDCK2-MDR1 cells at 75 uM after 120 mins by UV-Visible spectrophotometric method; assay type: ADME, cell-based, Canis lupus familiaris; settings: dog, MDCK-MDR1
Mus musculus = assay: Analgesic activity in Swiss CD1 mouse assessed reduction in formalin-induced inflammatory pain by measuring reduction in time spent in licking or biting formalin injected hind paw at 10 mg/kg, ip pretreated for 15 mins followed by formalin injection measured every 5 mins for 10 to 60 mins; assay type: functional, organism-based
In short: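 Male Swiss […] mice, 25-30 g. Dosed i.p. in saline with 10% DMSO (5 ml/kg) 15 min before 5% formalin (10 µl) into the right hind paw. […] 8-10 mice per group; mean ± SEM; two-way repeated-measures ANOVA with Bonferroni post hoc test; scored blind.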

| SMILES | pD2 [2] | Ki [3] [nM] | Ki [4] [nM] | Ki [5] [nM] | Ki [6] [nM] | other results |
| --- | --- | --- | --- | --- | --- | --- |
| CC[C@H]1/C=C/C=C/C[C@@H](C)[C@H](O)[C@@](C)(O)C(=O)[C@@H](C)[C@H](O)[C@@H](C)C(=O)[C@@H](C)[C@H](O)[C@@H](C)/C=C/C(=O)O[C@@H]2[C@H](C)[C@H](CC1)O[C@]1(CC[C@H](C)[C@H](C[C@@H](C)O)O1)[C@H]2C [OLIGOMYCIN] |  |  |  |  |  | IC50 at 24 h [1]: 29 µM |
| COc1ccccc1N1CCN(CC2COC3(CCCCC3)O2)CC1 (stereo not given) | 8.61 |  |  |  |  |  |
| COc1cccc(OC)c1OCCNCC1COC2(CCCCC2)O1 (stereo not given) |  | > 1000 | > 1000 | 1780 |  |  |
| COc1ccccc1N1CCN(CC2CSC3(CCCCC3)S2)CC1 (stereo not given) | 8.61 | 200 | 407 | 100 | 3.02 | Emax [7]: 37% |
| COc1ccccc1OCCNCC1CSC2(CCCCC2)O1 (stereo not given) |  | 269 | 219 | 32.4 | 2.24 |  |
| c1ccc(OCCNCC2COC3(CCCCC3)O2)cc1 (stereo not given) |  | > 1000 | 977 | 550 |  |  |
| C=C(C)[C@H]1Cc2c(ccc3c2O[C@@H]2COc4cc(OC)c(OC)cc4[C@@H]2C3=O)O1 [ROTENONE] |  |  |  |  |  | IC50 at 24 h [1]: 74.1 µM |
| COc1ccccc1OCCNCC1CSC2(CCCCC2)S1 (stereo not given) | 9.58 | 186 | 195 | 34.7 | 0.933 | Emax [7]: 74%; IC50 at 24 h [1]: 51 µM; Activity [8]: 66%; Activity [9]: 83%; Activity [10]: 86%; Activity [11]: 81%; Activity [12]: 66%; Activity [13]: 62%; Papp A→B at 2 h, 75 µM [14]: 11.1 ×10⁻⁶ cm/s; Papp B→A at 2 h, 75 µM [15]: 10.9 ×10⁻⁶ cm/s; efflux ratio at 2 h, 75 µM [16]: 0.98; Activity (Mus musculus): Active |
| COc1ccccc1OCCNCC1COC2(CCCCC2)O1 (stereo not given) |  | 229 | 389 | 95.5 |  |  |
| COc1ccccc1N1CCN(CC2CSC3(CCCCC3)O2)CC1 (stereo not given) |  | 57.5 | 191 | 38.9 | 5.01 |  |
| c1ccc(OCCNCC2CSC3(CCCCC3)O2)cc1 (stereo not given) |  | > 1000 | 437 | 214 | 22.9 |  |
| c1ccc(OCCNCC2CSC3(CCCCC3)S2)cc1 (stereo not given) | 8.27 | > 1000 | 550 | 123 | 1.55 | Emax [7]: 85% |
| COc1ccccc1N1CCN(CCN2C(=O)CC3(CCCC3)CC2=O)CC1 | 9.27 |  |  |  |  |  |
| OO [HYDROGEN PEROXIDE] |  |  |  |  |  | IC50 at 24 h [1]: 195 µM |
